Assay results from ChEMBL document CHEMBL1139900, “Synthesis and SAR studies of a novel class of S1P1 receptor antagonists” (Bioorg Med Chem, 2007).

Key:
Assay type in all cases: functional, cell-based
[1] = target: T1, Sphingosine 1-phosphate receptor 1 (Homo sapiens, UniProt P21453); experiment: Antagonist activity at human S1P1 receptor expressed in CHO cell membrane by cAMP assay
Method in brief: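 CHO cells stably expressing human S1P1, kept in selection medium with 125 nM methotrexate, seeded at 4 × 10⁵ cells/well and grown overnight. Serum was removed, cells preincubated 5 min with 1 mM IBMX, then stimulated 15 min with 30 µM forskolin ± 100 nM S1P plus test compound at various concentrations, with IBMX kept present. Cells were lysed in 1% Triton X-100; cAMP read by competitive kit assay (n = 3).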

[2] = target: Sphingosine 1-phosphate receptor 3 (Homo sapiens, UniProt Q99500); experiment: Antagonist activity at human S1P3 receptor expressed in CHO cell membrane by FLIPR assay
Method in brief: (§1)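 Stably transfected CHO cells in HAM medium with 10% dialyzed FBS, seeded at 5 × 10⁴ cells/mL and grown 2 days. Buffer: HBSS without phenol red, 20 mM Hepes, 2.5 mM probenecid, pH 7.4. Loaded 45–60 min with 4 µM Fluo3-AM plus 0.04% pluronic acid, then washed. Serially diluted compound added for 10 min before S1P injection; calcium fluorescence read on FLIPR.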

[3] = target: Sphingosine 1-phosphate receptor 4 (Homo sapiens, UniProt O95977); experiment: Antagonist activity at human S1P4 receptor expressed in CHO cell membrane by FLIPR assay
Method in brief: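 S1P4-expressing cells in HAM medium with 10% dialyzed FBS, seeded at 1 × 10⁵ cells/mL and grown 2 days. Buffer: HBSS without phenol red, 20 mM Hepes, 2.5 mM probenecid, pH 7.4. Fluo3-AM (4 µM, with 0.04% pluronic acid) loading for 45–60 min, then washed. Serially diluted compound given 10 min before S1P injection; calcium signal measured on FLIPR.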

[4] = target: T1, Sphingosine 1-phosphate receptor 1; experiment: Antagonist activity at human S1P1 receptor expressed in CHO cell membrane by FLIPR assay; method in brief: as §1
[5] = target: Sphingosine 1-phosphate receptor 2 (Homo sapiens, UniProt O95136); experiment: Antagonist activity at human S1P2 receptor expressed in CHO cell membrane by FLIPR assay; method in brief: as §1
Sphingosine 1-phosphate receptor 2, sequence (O95136 whole entry): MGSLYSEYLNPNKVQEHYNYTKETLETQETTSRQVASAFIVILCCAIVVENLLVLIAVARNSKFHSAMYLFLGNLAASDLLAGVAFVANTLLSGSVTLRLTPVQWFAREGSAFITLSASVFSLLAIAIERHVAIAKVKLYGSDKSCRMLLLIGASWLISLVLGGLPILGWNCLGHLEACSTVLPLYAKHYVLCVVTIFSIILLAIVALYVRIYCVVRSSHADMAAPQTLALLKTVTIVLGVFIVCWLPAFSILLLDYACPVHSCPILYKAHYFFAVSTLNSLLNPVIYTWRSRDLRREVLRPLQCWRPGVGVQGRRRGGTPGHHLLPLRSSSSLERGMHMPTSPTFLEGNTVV

T1 sequence (P21453 whole entry): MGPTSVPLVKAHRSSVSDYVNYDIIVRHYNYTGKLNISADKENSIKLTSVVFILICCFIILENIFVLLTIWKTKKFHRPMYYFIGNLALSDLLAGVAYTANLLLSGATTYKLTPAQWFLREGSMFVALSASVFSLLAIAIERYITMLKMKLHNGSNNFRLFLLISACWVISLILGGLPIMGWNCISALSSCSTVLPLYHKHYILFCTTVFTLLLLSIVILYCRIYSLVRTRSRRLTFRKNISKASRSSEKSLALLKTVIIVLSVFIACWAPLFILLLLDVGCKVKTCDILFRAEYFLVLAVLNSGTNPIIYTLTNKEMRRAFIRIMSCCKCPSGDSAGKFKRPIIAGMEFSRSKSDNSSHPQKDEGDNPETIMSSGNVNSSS
Sphingosine 1-phosphate receptor 3, sequence (Q99500 whole entry): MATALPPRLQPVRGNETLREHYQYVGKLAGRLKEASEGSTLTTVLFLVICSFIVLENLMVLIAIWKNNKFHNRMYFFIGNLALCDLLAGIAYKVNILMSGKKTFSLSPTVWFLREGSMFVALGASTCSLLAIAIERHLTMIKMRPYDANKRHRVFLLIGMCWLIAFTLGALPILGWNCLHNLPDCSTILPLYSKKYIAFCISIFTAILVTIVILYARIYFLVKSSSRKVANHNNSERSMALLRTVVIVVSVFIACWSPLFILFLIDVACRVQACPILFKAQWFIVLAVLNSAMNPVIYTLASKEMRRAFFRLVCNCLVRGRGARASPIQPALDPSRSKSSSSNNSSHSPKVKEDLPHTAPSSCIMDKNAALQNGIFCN
Sphingosine 1-phosphate receptor 4, sequence (O95977 whole entry, looked up): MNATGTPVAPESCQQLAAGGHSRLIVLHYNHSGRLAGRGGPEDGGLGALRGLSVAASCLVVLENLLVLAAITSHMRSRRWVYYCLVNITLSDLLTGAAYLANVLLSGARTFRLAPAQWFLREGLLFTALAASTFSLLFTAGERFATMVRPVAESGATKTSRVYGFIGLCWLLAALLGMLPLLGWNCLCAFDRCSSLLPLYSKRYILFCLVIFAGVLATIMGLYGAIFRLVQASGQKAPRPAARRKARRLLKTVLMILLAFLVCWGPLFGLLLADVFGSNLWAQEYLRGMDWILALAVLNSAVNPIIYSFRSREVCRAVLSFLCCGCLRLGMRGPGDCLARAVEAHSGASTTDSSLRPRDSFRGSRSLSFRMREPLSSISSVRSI

Row | Compound | IC50 [1] | further results
1 | CCCCCCCCCCC#CC(O)c1cccc(-c2ccc(Oc3ccc(OCC)cc3)c(S(=O)(=O)O)c2)c1 (configuration not stated) | 4600 nM | –
2 | CCCCCCCCCCC#CC(O)c1ccccc1-c1ccc(Sc2ccc(OCC)cc2)c(S(=O)(=O)O)c1 (configuration not stated) | 400 nM | –
3 | CCCCCCCCCCC#CC(O)c1ccccc1-c1ccc(Sc2ccc(OCCCC)cc2)c(S(=O)(=O)O)c1 (configuration not stated) | 190 nM | IC50 [2]: 13 µM; IC50 [3]: 40 µM; IC50 [4]: 1000 nM; IC50 [5]: 24 µM
4 | CCCCCCCCCCC#CC(O)c1ccccc1-c1ccc(Oc2ccc(OCC)cc2)c(S(=O)(=O)O)c1 (configuration not stated) | 400 nM | –
5 | CCCCCCCCCCC#CC(O)c1ccccc1-c1ccc(Oc2cccc(OCC)c2)c(S(=O)(=O)O)c1 (configuration not stated) | > 17000 nM | –
6 | CCCCCCCCCCC#CC(O)c1ccccc1-c1ccc(Sc2ccc(OCCCCCCCC)cc2)c(S(=O)(=O)O)c1 (configuration not stated) | > 2400 nM | –
7 | CCCCOc1ccc(Sc2ccc(-c3ccccc3C(O)C#CCOCCCCCCCCCO)cc2S(=O)(=O)O)cc1 (configuration not stated) | 98 nM | –
8 | CCCCCCCCCCC#CC(O)c1ccc(-c2ccc(Oc3ccc(OCC)cc3)c(S(=O)(=O)O)c2)s1 (configuration not stated) | 5500 nM | –
9 | CCCCCCCCCCC#CC(O)c1ccccc1-c1ccc(Sc2ccc(OC)cc2)c(S(=O)(=O)O)c1 (configuration not stated) | 700 nM | –
10 | CCCCCCCCCCC#CC(O)c1ccccc1-c1ccc(Sc2ccc(OCCC)cc2)c(S(=O)(=O)O)c1 (configuration not stated) | 190 nM | –
11 | CCCCCCCCCCCCCCCCCC1=NN(c2ccc(Oc3ccc(OCC)cc3)c(S(=O)(=O)O)c2)C(=O)C1 | 17000 nM | –
12 | CCCCCCCCCCC#CC(O)c1ccccc1-c1ccc(Sc2ccc(OCCCCCC)cc2)c(S(=O)(=O)O)c1 (configuration not stated) | 520 nM | –
13 | CCCCOc1ccc(Sc2ccc(-c3ccccc3C(O)C#CCOCCCO)cc2S(=O)(=O)O)cc1 (configuration not stated) | > 20000 nM | –
14 | CCCCOc1ccc(Sc2ccc(-c3ccccc3C(O)C#CCOCCCCCCCCCCCO)cc2S(=O)(=O)O)cc1 (configuration not stated) | 130 nM | –
15 | CCCCCCCCCCC#CC(C)(O)c1ccccc1-c1ccc(Sc2ccc(OCCCC)cc2)c(S(=O)(=O)O)c1 (configuration not stated) | 1000 nM | –
16 | CCCCOc1ccc(Sc2ccc(-c3ccccc3C(O)C#CCOCCCCCO)cc2S(=O)(=O)O)cc1 (configuration not stated) | 340 nM | –
17 | CCCCOc1ccc(Sc2ccc(-c3ccccc3C(O)C#CCOCCCCCCCO)cc2S(=O)(=O)O)cc1 (configuration not stated) | 31 nM | IC50 [2]: 5 µM; IC50 [3]: 6 µM; IC50 [4]: 500 nM; IC50 [5]: 11 µM
18 | CCCCCCCCCCC#CC(O)c1ccccc1-c1ccc(Oc2ccccc2OCC)c(S(=O)(=O)O)c1 (configuration not stated) | 8900 nM | –
19 | CCCCCCCCCCC#CC(O)c1sccc1-c1ccc(Oc2ccc(OCC)cc2)c(S(=O)(=O)O)c1 (configuration not stated) | 1300 nM | –
